Source: PubChem (The Scripps Research Institute Molecular Screening Center)
In the library only some 1.9% were active in any assay of this set; here they are far more common.
DDE Tn6 FP inh = DD(E)-Tn6 binding inhibition, primary FP screen; 0.21% of 370,000 active; Fibrin DD(E) TRITC-Tn6 fluorescence polarization displacement; inhibition, % at 8.3 µM; P02675; AID 720509;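 active = inhibition above a per-campaign cutoff: mean of compounds within control limits plus 3 SD, cut at about 15% in these data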
Target sequence (P02675 whole entry, looked up): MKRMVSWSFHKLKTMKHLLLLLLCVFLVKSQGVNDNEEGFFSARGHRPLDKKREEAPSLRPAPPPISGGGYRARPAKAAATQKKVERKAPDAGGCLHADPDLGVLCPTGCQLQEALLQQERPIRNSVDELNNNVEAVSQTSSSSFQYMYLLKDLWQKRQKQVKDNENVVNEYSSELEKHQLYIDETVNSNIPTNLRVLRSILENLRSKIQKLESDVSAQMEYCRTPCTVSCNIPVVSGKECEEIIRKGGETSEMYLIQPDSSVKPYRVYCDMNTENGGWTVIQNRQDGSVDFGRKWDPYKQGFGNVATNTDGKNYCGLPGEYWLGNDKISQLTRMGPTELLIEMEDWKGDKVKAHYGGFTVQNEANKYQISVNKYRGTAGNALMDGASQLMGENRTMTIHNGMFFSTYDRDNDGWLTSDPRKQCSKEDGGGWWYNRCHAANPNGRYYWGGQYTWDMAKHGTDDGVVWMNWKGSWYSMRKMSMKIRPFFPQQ
Tn7 DDE FP = DD(E)-Tn7 binding inhibition, primary FP screen | 0.13% of 370,000 active | FP displacement of FITC-Tn7 peptide from fibrin DD(E); 0% = median of compound wells per plate | AID 720508 | P02675 | inhibition, % at 8.3 µM;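 active = inhibition above the mean of compounds falling within the control limits plus 3 SD of them, cut at about 14% in these data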
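Test system – human fibrin DD(E) · Times – 10 min preincubation, 3 h with tracer, room temperature · Detection – fluorescence polarization of the labelled Tn7 tracer · Measure – percent inhibition normalized to high-control wells · Benchmarks – high control wells with 10 µM unlabelled Aha-Tn7 peptide (full inhibition) · Repeats – singlicate testing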
MBD2 DNA inh = MBD2-methylated oligo binding inhibition; Q9UBB5; TR-FRET, MBD2 binding to methylated oligonucleotide; inhibition, % at 4.4 µM; 0.31% of 370,000 active; AID 686964; in the data active = inhibition above about 13%
LEDGF integ inh = blocks HIV-1 LEDGF/p75-dependent DNA integration. TR-FRET IN-LEDGF/p75 DNA integration, Eu/Cy5. inhibition, % at 3.7 µM. 0.64% of 370,000 active. AID 743269;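 active = inhibition above the screen-wide mean plus 3 SD, cut at about 13% in these data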;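 note: signal is the Cy5 over europium emission ratio at 671 and 618 nm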
UHRF1 MBD2 ctr = human UHRF1 methylated DNA binding inhibitors | inhibition, % at 4.4 µM | 0.75% of 370,000 active | AID 687016 | Q96T88 | UHRF1 binding to methylated oligo, TR-FRET; in the data active = inhibition above about 21%;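 note: UHRF1 SRA domain binding a hemimethylated CpG hairpin DNA probe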
TDP2 absorb = blocks human TDP2 phosphodiesterase activity; recombinant TDP2, T5PNP hydrolysis, p-nitrophenol absorbance 415 nm; inhibition, % at 12.8 µM; 0.34% of 370,000 active;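 active = inhibition above the mean of all tested compounds plus 3 SD, set per campaign, cut at about 25% in these data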
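Assay system: Recombinant human TDP2 | Quantity: 120 nM TDP2 per well | Incubation: 2 h at 37 °C | Signal: Epi absorbance | Evaluation: Percent inhibition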
A number is an active result.

What do the screens show for `C[n+]1c(-c2ccc(C=NNC(=O)c3ccc(C(=O)NN=Cc4ccc(-c5cn6ccccc6[n+]5C)cc4)cc3)cc2)cn2ccccc21`?
DDE Tn6 FP inh: inactive; Tn7 DDE FP: inactive; MBD2 DNA inh: 23; LEDGF integ inh: 31; UHRF1 MBD2 ctr: 37; TDP2 absorb: inactive

What do the screens show for `CSc1cc(-c2ccccc2)n(C)c(=O)c1C#N`?
DDE Tn6 FP inh: inactive; Tn7 DDE FP: inactive; MBD2 DNA inh: inactive; LEDGF integ inh: inactive; UHRF1 MBD2 ctr: inactive; TDP2 absorb: inactive

How did COC(=O)[C@]12C[C@H](CC(=O)NCCCCc3ccccc3)C(=O)N(Cc3ccc(Cl)cc3Cl)C1=C[C@H](C(C)C)O[C@@H]2C1CC1 do in these assays?
DDE Tn6 FP inh: inactive; Tn7 DDE FP: inactive; MBD2 DNA inh: inactive; LEDGF integ inh: inactive; UHRF1 MBD2 ctr: inactive; TDP2 absorb: inactive

How did COC(=O)N1C[C@H](Oc2cccc3ccccc23)[C@H]2C[C@@H]1c1ccccc1O2 do in these assays?
DDE Tn6 FP inh: inactive; Tn7 DDE FP: inactive; MBD2 DNA inh: inactive; LEDGF integ inh: inactive; UHRF1 MBD2 ctr: inactive; TDP2 absorb: inactive

Results for COc1ccc(S[C@]2(C(=O)NCCc3ccccc3)CC(=O)N[C@@H]2c2ccc(OC)cc2)cc1 ?
DDE Tn6 FP inh: inactive; Tn7 DDE FP: inactive; MBD2 DNA inh: inactive; LEDGF integ inh: inactive; UHRF1 MBD2 ctr: inactive; TDP2 absorb: inactive

Results for COc1cccc(CNC(=O)[C@H]2CCCN2C(=O)[C@H]2CCCN2C(=O)c2ccc(C)cc2)c1 ?
DDE Tn6 FP inh: inactive; Tn7 DDE FP: inactive; MBD2 DNA inh: inactive; LEDGF integ inh: inactive; UHRF1 MBD2 ctr: inactive; TDP2 absorb: inactive

How did CCOc1ccc(S(=O)(=O)Nc2cccc(C(=O)N(C)CC(=O)Nc3ccc(OC)cc3)c2)cc1 do in these assays?
DDE Tn6 FP inh: inactive; Tn7 DDE FP: inactive; MBD2 DNA inh: inactive; LEDGF integ inh: 44; UHRF1 MBD2 ctr: inactive; TDP2 absorb: inactive

Results for CCCCCCCCN1C(=O)[C@@H](CC(=O)NCCC(C)C)C[C@@]2(C(=O)OC)C1=C[C@H](C(C)C)O[C@@H]2C1CC1 ?
DDE Tn6 FP inh: inactive; Tn7 DDE FP: inactive; MBD2 DNA inh: inactive; LEDGF integ inh: inactive; UHRF1 MBD2 ctr: inactive; TDP2 absorb: inactive

What do the screens show for `Cc1cccc(N=Cc2[nH]c3ccc(Br)c(Cl)c3c2O)c1`?
DDE Tn6 FP inh: inactive; Tn7 DDE FP: inactive; MBD2 DNA inh: inactive; LEDGF integ inh: inactive; UHRF1 MBD2 ctr: inactive; TDP2 absorb: 29

Results for COc1cc(/C=N\NC(=O)c2ccc(Cn3nc([N+](=O)[O-])c(Cl)c3C)o2)ccc1O ?
DDE Tn6 FP inh: inactive; Tn7 DDE FP: inactive; MBD2 DNA inh: inactive; LEDGF integ inh: inactive; UHRF1 MBD2 ctr: inactive; TDP2 absorb: inactive

What do the screens show for `CCOC(=O)C1=C(COC(=O)COc2ccc(C#N)cc2)NC(=O)NC1C` (centres undefined)?
DDE Tn6 FP inh: inactive; Tn7 DDE FP: inactive; MBD2 DNA inh: inactive; LEDGF integ inh: inactive; UHRF1 MBD2 ctr: 22; TDP2 absorb: inactive

Results for Cc1ccc(C2=CCN(C)C(=O)N2c2ccccc2)cc1 ?
DDE Tn6 FP inh: inactive; Tn7 DDE FP: inactive; MBD2 DNA inh: inactive; LEDGF integ inh: inactive; UHRF1 MBD2 ctr: inactive; TDP2 absorb: inactive

Results for Cc1ccc2nc(-c3ccc(F)cc3)c(Cc3cccc(Cl)c3)n2c1 ?
DDE Tn6 FP inh: inactive; Tn7 DDE FP: inactive; MBD2 DNA inh: inactive; LEDGF integ inh: inactive; UHRF1 MBD2 ctr: 66; TDP2 absorb: inactive

How did CC(C)(CN1CCN(Cc2ccccc2)CC1)NS(=O)(=O)c1ccccc1 do in these assays?
DDE Tn6 FP inh: inactive; Tn7 DDE FP: inactive; MBD2 DNA inh: inactive; LEDGF integ inh: inactive; UHRF1 MBD2 ctr: 22; TDP2 absorb: inactive

Results for C[C@@H]1CN([C@@H](C)CO)C(=O)c2cc(NC(=O)c3ccccc3)ccc2O[C@@H](C)CCCCO[C@@H]1CN(C)S(=O)(=O)c1ccc(F)cc1 ?
DDE Tn6 FP inh: inactive; Tn7 DDE FP: inactive; MBD2 DNA inh: inactive; LEDGF integ inh: inactive; UHRF1 MBD2 ctr: 21.4; TDP2 absorb: inactive

What do the screens show for `Oc1ccc(C[C@H]2CNC(=S)N2CC2CCCN2C[C@H](Cc2ccc(O)cc2)N2C[C@H](Cc3ccc(O)cc3)N(CC3CCCCC3)C2=S)cc1` (some centres undefined)?
DDE Tn6 FP inh: 26; Tn7 DDE FP: inactive; MBD2 DNA inh: inactive; LEDGF integ inh: inactive; UHRF1 MBD2 ctr: inactive; TDP2 absorb: inactive
